Experimental data as given in the M2OR odorant receptor database.

Experiments:
Conditions in all cases: stereoisomer not certain
[1] = target: T1, OR51E1 (Homo sapiens) (UniProt Q8TCB6)
T1 sequence (whole entry): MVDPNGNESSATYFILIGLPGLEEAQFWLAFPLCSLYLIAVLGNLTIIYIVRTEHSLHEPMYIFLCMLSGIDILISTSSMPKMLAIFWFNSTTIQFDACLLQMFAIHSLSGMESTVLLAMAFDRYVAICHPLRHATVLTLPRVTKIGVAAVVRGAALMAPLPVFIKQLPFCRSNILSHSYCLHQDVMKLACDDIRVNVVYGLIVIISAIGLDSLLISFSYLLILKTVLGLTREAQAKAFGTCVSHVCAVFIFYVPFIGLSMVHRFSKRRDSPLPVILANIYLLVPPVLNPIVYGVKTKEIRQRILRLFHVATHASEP
Outline: (§1)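 Assay methods differ from source to source, frequently being transient luciferase assays in mammalian cell lines. For each receptor–molecule pair, the label responsive (active) applies when the original authors judged the measured signal statistically different from baseline, and non-responsive (inactive) applies otherwise.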

[2] = target: T2, OR51D1 (Homo sapiens) (UniProt Q8NGF3)
T2 sequence (whole entry): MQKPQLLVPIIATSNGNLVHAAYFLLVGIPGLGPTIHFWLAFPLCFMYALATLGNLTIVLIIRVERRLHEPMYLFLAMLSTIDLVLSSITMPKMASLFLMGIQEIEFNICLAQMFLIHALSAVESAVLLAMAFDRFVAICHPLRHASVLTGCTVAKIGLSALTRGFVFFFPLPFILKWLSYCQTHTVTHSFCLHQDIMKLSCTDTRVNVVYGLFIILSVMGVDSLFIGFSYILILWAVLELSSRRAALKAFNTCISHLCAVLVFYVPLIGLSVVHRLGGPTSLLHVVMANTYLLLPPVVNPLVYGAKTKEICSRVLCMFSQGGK
Outline: as §1

[3] = target: T3, OR51E2 (Homo sapiens) (UniProt Q9H255)
T3 sequence (whole entry): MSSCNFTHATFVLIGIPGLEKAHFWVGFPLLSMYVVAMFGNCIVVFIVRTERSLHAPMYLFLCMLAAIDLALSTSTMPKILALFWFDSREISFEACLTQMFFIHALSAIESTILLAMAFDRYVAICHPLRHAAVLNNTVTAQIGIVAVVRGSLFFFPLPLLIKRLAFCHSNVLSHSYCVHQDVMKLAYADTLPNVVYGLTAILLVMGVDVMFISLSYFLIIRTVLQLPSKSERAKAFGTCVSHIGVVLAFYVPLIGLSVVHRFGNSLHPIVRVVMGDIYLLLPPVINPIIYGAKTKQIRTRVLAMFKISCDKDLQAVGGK
Outline: as §1

[4] = target: T4, OR51F1 (Homo sapiens) (UniProt A6NGY5)
T4 sequence (whole entry): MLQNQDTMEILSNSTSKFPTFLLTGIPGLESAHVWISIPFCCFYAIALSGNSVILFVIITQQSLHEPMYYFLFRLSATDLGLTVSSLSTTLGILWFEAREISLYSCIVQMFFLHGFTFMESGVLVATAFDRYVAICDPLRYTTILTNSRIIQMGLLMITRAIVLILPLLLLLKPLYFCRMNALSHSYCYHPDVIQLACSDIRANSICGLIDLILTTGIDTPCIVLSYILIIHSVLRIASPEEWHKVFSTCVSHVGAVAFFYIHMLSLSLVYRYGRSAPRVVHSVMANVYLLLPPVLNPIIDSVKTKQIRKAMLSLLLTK
Outline: as §1

[5] = target: T5, OR51F2 (Homo sapiens) (UniProt Q8NH61)
T5 sequence (whole entry): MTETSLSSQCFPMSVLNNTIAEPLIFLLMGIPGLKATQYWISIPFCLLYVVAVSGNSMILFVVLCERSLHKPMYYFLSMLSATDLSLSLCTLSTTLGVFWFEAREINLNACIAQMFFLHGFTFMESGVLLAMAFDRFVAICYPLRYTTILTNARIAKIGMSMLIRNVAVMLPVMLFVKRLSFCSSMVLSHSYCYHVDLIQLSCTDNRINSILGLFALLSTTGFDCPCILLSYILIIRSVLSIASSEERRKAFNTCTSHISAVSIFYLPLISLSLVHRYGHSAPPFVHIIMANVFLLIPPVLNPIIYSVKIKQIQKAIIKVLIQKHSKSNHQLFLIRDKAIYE
Outline: as §1

[6] = target: T6, OR51G1 (Homo sapiens) (UniProt Q8NGK1)
T6 sequence (whole entry): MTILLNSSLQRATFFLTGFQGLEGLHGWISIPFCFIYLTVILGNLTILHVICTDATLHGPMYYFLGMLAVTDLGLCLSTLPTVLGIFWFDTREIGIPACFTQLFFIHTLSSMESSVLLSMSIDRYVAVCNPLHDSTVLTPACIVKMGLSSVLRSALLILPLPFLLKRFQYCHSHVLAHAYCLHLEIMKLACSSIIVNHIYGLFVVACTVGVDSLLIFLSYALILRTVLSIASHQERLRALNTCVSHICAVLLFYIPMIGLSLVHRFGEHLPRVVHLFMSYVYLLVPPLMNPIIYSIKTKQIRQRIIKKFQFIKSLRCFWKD
Outline: as §1

[7] = target: T7, OR51G2 (Homo sapiens) (UniProt Q8NGK0)
T7 sequence (whole entry): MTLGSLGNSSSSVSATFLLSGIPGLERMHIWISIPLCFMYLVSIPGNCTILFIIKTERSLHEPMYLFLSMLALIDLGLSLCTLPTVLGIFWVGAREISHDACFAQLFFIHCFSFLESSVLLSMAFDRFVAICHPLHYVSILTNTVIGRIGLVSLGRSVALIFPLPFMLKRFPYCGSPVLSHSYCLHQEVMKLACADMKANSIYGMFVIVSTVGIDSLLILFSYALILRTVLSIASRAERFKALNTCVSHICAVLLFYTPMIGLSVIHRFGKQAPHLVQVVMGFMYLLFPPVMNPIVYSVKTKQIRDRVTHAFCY
Outline: as §1

[8] = target: T8, OR51I1 (Homo sapiens) (UniProt Q9H343)
T8 sequence (whole entry): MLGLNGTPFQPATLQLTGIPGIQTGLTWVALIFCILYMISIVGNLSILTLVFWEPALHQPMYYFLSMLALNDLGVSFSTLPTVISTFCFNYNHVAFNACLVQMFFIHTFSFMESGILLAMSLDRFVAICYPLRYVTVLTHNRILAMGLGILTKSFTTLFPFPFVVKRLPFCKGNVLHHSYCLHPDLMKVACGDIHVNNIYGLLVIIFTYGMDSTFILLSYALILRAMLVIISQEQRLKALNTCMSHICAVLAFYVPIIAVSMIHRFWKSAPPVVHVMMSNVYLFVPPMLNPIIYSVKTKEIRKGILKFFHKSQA
Outline: as §1

[9] = target: T9, OR51I2 (Homo sapiens) (UniProt Q9H344)
T9 sequence (whole entry): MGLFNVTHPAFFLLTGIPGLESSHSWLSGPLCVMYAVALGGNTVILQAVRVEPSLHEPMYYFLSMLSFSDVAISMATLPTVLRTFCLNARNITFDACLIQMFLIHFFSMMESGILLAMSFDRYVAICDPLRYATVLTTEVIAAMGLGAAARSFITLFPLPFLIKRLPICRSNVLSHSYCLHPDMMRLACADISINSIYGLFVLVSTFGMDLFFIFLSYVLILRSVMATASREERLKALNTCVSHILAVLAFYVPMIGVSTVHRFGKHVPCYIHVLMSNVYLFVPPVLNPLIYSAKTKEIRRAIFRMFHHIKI
Outline: as §1

[10] = target: T10, OR51J1 (Homo sapiens) (UniProt Q9H342)
T10 sequence (whole entry): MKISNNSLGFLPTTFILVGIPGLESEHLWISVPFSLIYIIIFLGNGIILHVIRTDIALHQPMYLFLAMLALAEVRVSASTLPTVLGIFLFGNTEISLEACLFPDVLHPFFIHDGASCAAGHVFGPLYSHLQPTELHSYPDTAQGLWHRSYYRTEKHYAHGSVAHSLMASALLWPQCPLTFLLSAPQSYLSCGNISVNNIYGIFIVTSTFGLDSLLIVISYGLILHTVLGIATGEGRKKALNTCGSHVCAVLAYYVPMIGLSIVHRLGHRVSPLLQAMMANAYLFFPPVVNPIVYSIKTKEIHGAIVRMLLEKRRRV
Outline: as §1

[11] = target: T11, OR51L1 (Homo sapiens) (UniProt Q8NGJ5)
T11 sequence (whole entry): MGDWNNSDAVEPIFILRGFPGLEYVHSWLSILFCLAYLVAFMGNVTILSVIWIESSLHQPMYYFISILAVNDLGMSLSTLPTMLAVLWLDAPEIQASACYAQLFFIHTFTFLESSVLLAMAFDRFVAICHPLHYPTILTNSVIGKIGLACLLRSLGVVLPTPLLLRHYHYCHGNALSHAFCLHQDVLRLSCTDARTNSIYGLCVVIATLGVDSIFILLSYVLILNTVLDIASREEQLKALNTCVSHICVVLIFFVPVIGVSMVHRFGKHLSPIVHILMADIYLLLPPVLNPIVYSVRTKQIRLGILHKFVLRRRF
Outline: as §1

[12] = target: T12, OR51M1 (Homo sapiens) (UniProt Q9H341)
T12 sequence (whole entry): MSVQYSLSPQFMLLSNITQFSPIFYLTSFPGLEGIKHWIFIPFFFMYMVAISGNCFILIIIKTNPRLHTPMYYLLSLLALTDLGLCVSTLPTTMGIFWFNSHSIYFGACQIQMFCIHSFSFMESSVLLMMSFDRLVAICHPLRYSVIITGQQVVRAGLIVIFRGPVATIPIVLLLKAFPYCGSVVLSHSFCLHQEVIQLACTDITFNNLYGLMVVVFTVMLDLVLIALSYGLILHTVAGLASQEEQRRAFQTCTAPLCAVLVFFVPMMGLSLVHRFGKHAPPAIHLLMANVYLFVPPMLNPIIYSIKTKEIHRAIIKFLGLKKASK
Outline: as §1

[13] = target: T13, OR51Q1 (Homo sapiens) (UniProt Q8NH59)
T13 sequence (whole entry): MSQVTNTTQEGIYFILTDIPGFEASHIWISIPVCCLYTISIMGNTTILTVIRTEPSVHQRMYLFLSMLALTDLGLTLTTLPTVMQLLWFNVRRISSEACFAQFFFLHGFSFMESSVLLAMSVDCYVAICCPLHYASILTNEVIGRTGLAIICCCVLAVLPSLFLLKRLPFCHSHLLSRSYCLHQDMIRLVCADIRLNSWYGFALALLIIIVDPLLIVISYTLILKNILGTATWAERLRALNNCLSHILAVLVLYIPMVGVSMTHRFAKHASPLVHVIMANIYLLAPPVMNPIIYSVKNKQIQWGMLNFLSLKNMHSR
Outline: as §1

[14] = target: T14, OR51S1 (Homo sapiens) (UniProt Q8NGJ8)
T14 sequence (whole entry): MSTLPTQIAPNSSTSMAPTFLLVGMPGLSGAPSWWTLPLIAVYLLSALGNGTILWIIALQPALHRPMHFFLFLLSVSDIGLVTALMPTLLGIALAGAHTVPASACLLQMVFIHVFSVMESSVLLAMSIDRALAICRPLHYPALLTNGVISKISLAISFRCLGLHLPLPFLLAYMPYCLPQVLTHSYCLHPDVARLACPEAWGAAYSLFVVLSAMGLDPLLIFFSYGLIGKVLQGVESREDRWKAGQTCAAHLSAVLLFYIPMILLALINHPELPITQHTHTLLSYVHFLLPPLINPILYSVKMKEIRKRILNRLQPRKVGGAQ
Outline: as §1

[15] = target: T15, OR51T1 (Homo sapiens) (UniProt Q8NGJ9)
T15 sequence (whole entry): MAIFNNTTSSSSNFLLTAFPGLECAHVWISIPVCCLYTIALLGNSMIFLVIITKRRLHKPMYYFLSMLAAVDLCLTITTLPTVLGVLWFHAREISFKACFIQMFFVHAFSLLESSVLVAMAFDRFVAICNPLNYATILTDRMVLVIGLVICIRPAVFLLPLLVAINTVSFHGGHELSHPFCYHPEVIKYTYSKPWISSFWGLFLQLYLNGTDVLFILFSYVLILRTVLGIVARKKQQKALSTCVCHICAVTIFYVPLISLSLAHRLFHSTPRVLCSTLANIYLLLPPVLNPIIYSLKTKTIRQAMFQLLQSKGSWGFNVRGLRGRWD
Outline: as §1

[16] = target: T16, OR51V1 (Homo sapiens) (UniProt Q9H2C8)
T16 sequence (whole entry): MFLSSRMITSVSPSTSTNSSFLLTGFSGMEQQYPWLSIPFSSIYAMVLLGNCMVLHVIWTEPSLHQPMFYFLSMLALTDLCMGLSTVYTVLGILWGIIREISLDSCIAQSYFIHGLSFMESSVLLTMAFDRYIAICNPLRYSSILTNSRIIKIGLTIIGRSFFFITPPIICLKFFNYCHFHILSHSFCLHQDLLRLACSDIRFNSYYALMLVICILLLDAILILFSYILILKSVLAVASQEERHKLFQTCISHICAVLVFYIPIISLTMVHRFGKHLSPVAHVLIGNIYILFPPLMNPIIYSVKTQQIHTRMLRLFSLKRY
Outline: as §1

[17] = target: T17, OR52A1 (Homo sapiens) (UniProt Q9UKL2)
T17 sequence (whole entry): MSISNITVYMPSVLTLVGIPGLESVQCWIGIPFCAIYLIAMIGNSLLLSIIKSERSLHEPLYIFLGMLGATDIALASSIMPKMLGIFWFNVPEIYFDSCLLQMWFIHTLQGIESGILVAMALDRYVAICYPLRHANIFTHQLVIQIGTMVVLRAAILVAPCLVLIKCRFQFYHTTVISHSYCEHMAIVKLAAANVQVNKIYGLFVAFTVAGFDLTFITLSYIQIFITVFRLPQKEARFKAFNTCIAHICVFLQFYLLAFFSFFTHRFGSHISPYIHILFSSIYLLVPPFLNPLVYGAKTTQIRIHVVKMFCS
Outline: as §1

[18] = target: T18, OR52A4P (Homo sapiens) (UniProt A6NMU1)
T18 sequence (whole entry): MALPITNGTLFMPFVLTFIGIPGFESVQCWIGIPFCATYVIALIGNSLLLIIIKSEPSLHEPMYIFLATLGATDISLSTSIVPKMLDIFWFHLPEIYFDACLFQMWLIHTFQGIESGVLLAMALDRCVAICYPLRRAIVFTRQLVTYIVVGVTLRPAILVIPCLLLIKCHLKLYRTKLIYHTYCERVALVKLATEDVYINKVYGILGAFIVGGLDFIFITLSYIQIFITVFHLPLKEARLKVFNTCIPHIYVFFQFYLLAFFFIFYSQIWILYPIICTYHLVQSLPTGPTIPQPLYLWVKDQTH
Outline: as §1

Measured: odorant receptor agonist call

CCCCCCCCCCCCCCCC(=O)[O-].[H+]
inactive: [1]

CCCCCC(S)C(C)CO (centres undefined)
inactive: [2] | [1] | [3] | [4] | [5] | [6] | [7] | [8] | [9] | [10] | [11] | [12] | [13] | [14] | [15] | [16] | [17] | [18]
